This is a sample that favours compounds with a hit; in the whole collection about 1.9% have one here.
CXCR6 inh – CXCR6 receptor inhibitors, primary screen, cell-based, beta-arrestin, luminescence, CHO-K1 PathHunter, 1536-well; inhibition, % at 20 µM; hit rate 0.36% among 360,000; AID 602244, 2012; in the data active means inhibition above about 34%, passing the limit was not always enough;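 further: antagonist mode with CXCL16 agonist at 10 nM final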
Target sequence (O00574 whole entry, looked up): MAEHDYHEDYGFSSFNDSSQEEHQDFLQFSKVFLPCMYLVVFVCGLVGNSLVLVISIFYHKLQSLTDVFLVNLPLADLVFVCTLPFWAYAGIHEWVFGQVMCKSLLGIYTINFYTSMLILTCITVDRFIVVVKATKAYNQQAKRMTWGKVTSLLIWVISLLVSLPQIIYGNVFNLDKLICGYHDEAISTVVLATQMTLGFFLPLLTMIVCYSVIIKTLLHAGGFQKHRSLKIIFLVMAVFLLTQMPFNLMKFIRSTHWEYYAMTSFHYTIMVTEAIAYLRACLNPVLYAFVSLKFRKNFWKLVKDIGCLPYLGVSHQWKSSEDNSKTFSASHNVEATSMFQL
H9c2 TAG inh – inhibitors of triacylglycerol accumulation, primary screen, cell-based, uHTS, fluorescence, H9c2; inhibition, % at 12.5 µM; AID 651582, 2012; hit rate 0.66% among 230,000; H9c2 cells, Nile Red lipid (TAG) fluorescence; cells loaded with 200 µM oleic acid;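 active means pattern-corrected inhibition of lipid staining of at least 50% with the nuclear-stain viability signal not falling by more than 50%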
APJ agonist – agonists of human apelin receptor APJ, primary screen, CHO-K1 cells, PathHunter beta-arrestin, luminescence; P35414; 0% DMSO wells, 100% apelin; activation, % at 20 µM; hit rate 0.11% among 330,000; AID 2520, 2010;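 active means activation more than six SD over the plate average, tested at 20 µM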
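Material: engineered CHO-K1 APJ arrestin reporter cells; amount: 1000 CHO-K1 reporter cells seeded per well; incubation: compound stimulation 90 min at 25 °C, detection 60 min; signal: luminescent beta-gal fragment complementation, chemiluminescent substrate; read-out basis: APJ agonist activity; controls: DMSO-only wells as negative, 10 nM Apelin-13 as positive control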
CCR6 antagonist – CCR6 receptor antagonists, primary screen, cell-based, CHO-K1, luminescence, beta-arrestin, uHTS. hit rate 0.49% among 340,000. inhibition, % at 20 µM. CHO-K1 CCR6 PathHunter beta-arrestin, CCL20-stimulated. C-C chemokine receptor type 6 (Homo sapiens), P51684;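 active means compounds whose inhibition of the agonist-driven luminescence signal at 20 µM reaches about 50%, limit read from the data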;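 further: cells stimulated with CCL20 at 14 nM final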
EBI2 antag – EBI2 receptor antagonists, beta-arrestin recruitment, primary screen, cell-based, luminescence, 7a,25-OHC stimulation, uHTS; AID 651636, 2012; G-protein coupled receptor 183 (Homo sapiens), P32249; inhibition, % at 5 µM; 7a,25-OHC stimulated; hit rate 0.81% among 360,000; in the data active means inhibition above about 38%;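 further: enzyme fragment complementation signal reports receptor beta-arrestin coupling in cells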
APJ antagonist – antagonists of human apelin receptor APJ, primary screen, CHO-K1 cells, beta-arrestin complementation, luminescence | P35414 | inhibition, % at 20 µM | hit rate 0.32% among 330,000;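 active means inhibition above about 40% at 20 µM, limit read from the data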;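 further: cells challenged with 10 nM apelin-13 agonist together with compound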
EBI2 conf – EBI2 antagonist hit retest, beta-arrestin, confirmation, cell-based, single concentration, luminescence, 7a,25-OHC stimulation. shares compounds with EBI2 antag. 7a,25-OHC antagonism. inhibition, % at 5 µM. hit rate 29% among 2,400;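 active means inhibition of at least 50%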
EBI2 agonist – EBI2 agonist activity of antagonist hits, confirmation, counter-screen for EBI2 antagonist project, cell-based, single concentration, agonist mode, luminescence; shares compounds with EBI2 antag; EBI2-expressing cells, 60 min; 0% vehicle, 100% 7α,25-dihydroxycholesterol control; activation, % at 5 µM; 2,400 tested, under 10 active;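 active means activation of at least 50%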
bGal cs – E. coli beta-galactosidase enzyme inhibition, confirmation, counter-screen for EBI2 antagonist project, biochemical, luminescence, single concentration | shares compounds with EBI2 antag | purified beta-galactosidase, luminescent Galacton Star, 15 min | inhibition, % at 5 µM | hit rate 1% among 2,400 | AID 652176, 2013;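 active means replicate-average signal at least 3 plate SD below neutral wells, shown as high inhibition, flagging enzyme-inhibiting false positives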;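 further: higher means stronger loss of beta-gal luminescence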
Each line names hits and unclear results; the compound was inactive in the other large screens (follow-up assays come after a bar, where shown).

O=C(CNc1cc(S(=O)(=O)N2CCOCC2)ccc1N1CCCC1)Nc1ccc(Cl)cc1	none (no result: APJ agonist, APJ antagonist)
CC(=O)NC(C)(c1ccccc1)c1nc(-c2csc3ccccc23)cs1 (centres undefined)	none (no result: APJ agonist, CCR6 antagonist, APJ antagonist)
CC(C)c1ccc(NC(=S)Nc2ccc(OC(F)(F)F)cc2)cc1	EBI2 antag 55 | EBI2 conf 51 | EBI2 agonist inactive | bGal cs inactive
CCOc1ccc(NC(=S)Nc2ccc(Br)cc2Cl)cc1	EBI2 antag 68 | EBI2 conf inactive | EBI2 agonist inactive | bGal cs inactive
COc1ccc(CNC(=O)C2CCN(S(=O)(=O)c3cccc(C(F)(F)F)c3)CC2)cc1	EBI2 antag 54 | EBI2 conf inactive | EBI2 agonist inactive | bGal cs inactive
CC(C)(C)C1CCC(=O)N(CCOc2ccccc2)CC1 (centres undefined)	EBI2 antag 52.2 (no result: H9c2 TAG inh) | EBI2 conf inactive | EBI2 agonist inactive | bGal cs inactive
COc1cc(OC)c(C=NNC(=S)NC23CC4CC(CC(C4)C2)C3)c(OC)c1	EBI2 antag 54 (no result: APJ agonist, APJ antagonist) | EBI2 conf inactive | EBI2 agonist inactive | bGal cs inactive
Clc1ccc(-c2nnc(CCc3ccccc3)o2)c(Cl)c1	EBI2 antag 55 (no result: H9c2 TAG inh) | EBI2 conf inactive | EBI2 agonist inactive | bGal cs inactive
CCOC(=O)c1c(NC(=O)COc2cccc3c2CCN(C)C3=O)sc2c1CCC2	EBI2 antag 51 (no result: H9c2 TAG inh) | EBI2 conf inactive | EBI2 agonist inactive | bGal cs inactive
CC(C)C(NC(=O)c1ccccc1NC(=O)C(C)(C)C)C(=O)N1CCOCC1 (centres undefined)	none
Cc1ccc(C(=O)N2CCC(C(=O)c3ccc(Cl)cc3)CC2)cc1	EBI2 antag 61 (no result: H9c2 TAG inh) | EBI2 conf inactive | EBI2 agonist inactive | bGal cs inactive
COc1ccc(-c2cnc(C(O)c3ccc(C(C)(C)C)cc3)[nH]2)cc1 (centres undefined)	none (no result: APJ agonist, CCR6 antagonist, APJ antagonist)
c1ccc(COc2cccc(-c3cc4nc(NCCc5ccncc5)ccn4n3)c2)cc1	EBI2 antag 47 (no result: APJ agonist, CCR6 antagonist, APJ antagonist) | EBI2 conf inactive | EBI2 agonist inactive | bGal cs inactive
Cc1ccc(C(=O)NN(C)c2nc3ccccc3nc2C(F)(F)F)cc1	none
c1ccc(-c2csc(Nc3ccc4c(c3)OCO4)n2)cc1	EBI2 antag 44 (no result: H9c2 TAG inh, APJ agonist, CCR6 antagonist, APJ antagonist) | EBI2 conf inactive | EBI2 agonist inactive | bGal cs inactive
CN1CCN(C(=O)c2ccc(OCCOc3ccccc3)cc2)CC1	none (no result: H9c2 TAG inh)
COc1cc2sc3cc(NCC[C@@H]4CCCN4C)ccc3c(=O)c2cc1OC	none
CC(C)CC(=O)Nc1nnc(S(=O)(=O)N2CCc3ccccc32)s1	none
NS(=O)(=O)c1ccc(CNC(=S)NCc2ccc(F)cc2)cc1	none
Cc1ccc(-n2nnnc2CNC(=O)c2ccc([N+](=O)[O-])o2)cc1C	none
CC1=C(C(=O)N(C(C)C)C(C)C)CC(CC(=O)NCc2cccc3ccccc23)C(=O)N1Cc1ccc(F)cc1 (centres undefined)	none (no result: H9c2 TAG inh, APJ agonist, CCR6 antagonist, APJ antagonist)
